# Rows were chosen to be rich in hits. Some 9% of all compounds tested hit in one or more screens of this group.
# M1 ag: M1 muscarinic receptor agonists, primary screen, CHO-M1 cells, Fluo-4 calcium, agonist mode; AID 626, 2007; B-score at 10 µM; hit rate 3% among 64,000; Fluo-4 calcium fluorescence; stronger effect = higher value; Muscarinic acetylcholine receptor M1;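 active = fluorescence rise, raw or as B-score row- and column-corrected plate score, outside the 99.7% band of its plate's samples, either direction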
# D1 allo mod: D1 CRE-luciferase signal change, two-sided – cell-based, HEK293 D1, dopamine EC30, D1 allosteric modulator project, primary screen; D(1A) dopamine receptor (Homo sapiens), P21728; dopamine EC30 potentiation; actives deviate in either direction; B-score at 10 µM; hit rate 5.9% among 58,000; AID 641, 2007;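 active = luminescence count or its row- and column-corrected plate score outside the 99.7% band of the plate's sample wells, on either side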
# Target sequence (P21728 whole entry, looked up): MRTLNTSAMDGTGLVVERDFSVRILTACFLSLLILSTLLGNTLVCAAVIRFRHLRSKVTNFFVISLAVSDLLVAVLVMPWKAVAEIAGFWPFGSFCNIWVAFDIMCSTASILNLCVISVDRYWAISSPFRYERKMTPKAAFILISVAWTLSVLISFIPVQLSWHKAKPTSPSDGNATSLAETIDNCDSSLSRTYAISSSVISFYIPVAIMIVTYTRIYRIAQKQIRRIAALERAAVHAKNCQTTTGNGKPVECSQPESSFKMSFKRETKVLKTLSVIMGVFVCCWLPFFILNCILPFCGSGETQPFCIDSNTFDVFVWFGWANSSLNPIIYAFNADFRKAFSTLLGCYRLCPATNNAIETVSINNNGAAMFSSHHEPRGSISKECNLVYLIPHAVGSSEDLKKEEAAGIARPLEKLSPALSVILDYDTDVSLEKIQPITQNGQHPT
# M1 antag: antagonists of rat M1 muscarinic receptor | hit rate 3.4% among 64,000 | CHO-M1 cells, Fluo-4 calcium, ACh EC80 antagonist mode; stronger effect = lower value | Muscarinic acetylcholine receptor M1 (Rattus norvegicus), P08482 | B-score at 10 µM;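 active = calcium fluorescence response, raw or row-and-column corrected B-score, differing from the plate sample mean either way at a set confidence level, mostly lower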
# AP ELISA ortho: alternative complement pathway inhibitors, primary screen, biochemical, ELISA, human serum, orthogonally pooled compounds; AID 1235, 2008; LPS-coated ELISA, C3 deposition; tested in compound mixtures; inhibition, % at 5 µM; hit rate 0.08% among 62,000;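 active = inhibition above 30% in each of the two pooled mixtures holding the compound, so the lower value exceeds 30%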;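 also: 0% = serum in Mg-EGTA without compound and 100% = EDTA serum blank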
#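 Test system: human serum complement alternative pathway, C3 deposition onto LPS / Medium: Mg2+-EGTA GVB++ buffer containing human serum at 1:15 dilution / Probe or stimulus: Plate-bound LPS / Times: 1 h at 37 °C / Signal: ELISA with HRP anti-human C3 antibody, TMB substrate, absorbance 450 nm / Measure: percent inhibition / Repeats: two pool placements per compound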
# mHtt clearance: clearance of mutant huntingtin inclusions, primary screen, imaging, HeLa Exon1htt(103Q)mCFP, confocal imaging; aggregate imaging; zero = plate's median compound well; inhibition, % at 1.5 µM; hit rate 0.42% among 47,000; AID 853, 2007;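 active = inhibition of aggregate fluorescence above about 70%, also judged a hit by eye on the cell image, limit read from the data, passing the limit was not always enough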;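 also: cells exposed to compound for three days before fixation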
# Starred values were filed as active, the others as inactive; ? = inconclusive; . = not tested or not shown.
SMILES,M1 ag,D1 allo mod,M1 antag,AP ELISA ortho,mHtt clearance
CC1(C)Cc2noc(N)c2C(C)(C)N1O,-0.4,-0.89,0.012,1,.
CCC1(C)Cc2c(sc3nc(NC)n(C)c(=O)c23)CO1 (centres undefined),-1.8,1.7,0.39,35*,.
COc1cccc(CNCc2ccc(SC)cc2)c1OC,.,.,.,.,-12
COC(=O)[C@H](C)NC(=O)Nc1ccc(S(N)(=O)=O)cc1,0.41,0.29,1.6*,17,-26
Cc1ccc(C(C#N)N2CCOCC2)cc1 (centres undefined),-0.23,-1.7,-0.098,11,.
CCCCOc1ccc(-c2nnn(CC(=O)Nc3ncc(CC(=O)OCC)s3)n2)cc1,-1,-0.85,2.5*,-3,.
Cc1ccc(CCNC(=O)Cn2cccc2)cc1,0.15,-0.76,-0.37,12,.
CCOC(=O)c1ccccc1NC(=O)Cn1cnc2c(cnn2-c2ccc(OC)cc2)c1=O,-0.066,-0.8,-0.93,18,86*
Cc1ccc(Nc2nc(N3CCOCC3)c3ccccc3n2)cc1,2.5,-5.8*,0.24,14,-41
COCCCNC(=O)CCN1C(=O)COc2ccccc21,-0.018,0.61,0.64,0,.
CC(NC(=O)NC12CC3CC(CC(C3)C1)C2)C1CCCO1 (centres undefined),1.5,.,-0.15,8,.
COC(=O)c1sc(NC(=O)c2ccco2)nc1C,-2.7,-0.79,0.2,16,.
CCOC(=O)c1cc(-c2ccccc2)sc1NC(=O)c1ccc(OC)cc1,.,.,.,.,26
C=CCn1c(SCC(=C)C)nc2c1c(=O)[nH]c(=O)n2C,-0.57,6.6*,0.088,16,.
CCCOC1(NC(=O)c2ccccc2)C(C)=CC(=O)C=C1C,0.087,-3.2*,0.63,18,?
COc1cccc(C(=O)Nc2nc(-c3ccc(S(=O)(=O)N4CCOCC4)cc3)cs2)c1,2.4,-3.3*,0,1,29
CCOC(=O)C(NC(=O)c1ccccc1)=C1CCCCC1,0.026,1.1,-0.24,-2,.
CCc1ccc2nc(N3CCN(C)CC3)c(C#N)cc2c1,-0.13,-4.9*,0.063,4,-35
COc1cccc(-c2nc(N3CCN(Cc4ccccc4)CC3)c3ccccc3n2)c1O,0.053,.,0.9,.,.
C/C(N)=C(/C#N)C(=O)COC(=O)CCC1CCCC1,.,.,.,.,1
COc1ccc(S(=O)(=O)N(CCc2ccccc2)CC(=O)O)cc1,.,.,.,.,-9
COc1ccc(-c2cn3c(C)c(C(=O)N4CCc5ccccc5C4)sc3n2)cc1,4.7*,.,0.0014,2,.
c1cnc(N2CCN(c3ncnc4c3oc3ccccc34)CC2)nc1,3.2*,4.4,-1.5,22,.
Cc1nnc(NC(=O)c2sc3ccccc3c2Cl)s1,-0.34,-6.4*,0.5,9,-53
COc1ccc(CN(C(=O)c2ccco2)c2ccc(Br)cc2)cc1OC,0.55,-0.31,0.39,-10,6
SMILES,M1 ag,D1 allo mod,M1 antag,AP ELISA ortho,mHtt clearance
CCOc1cc(S(=O)(=O)N2CCCCC2)ccc1Cl,.,-4*,.,16,35
O=C(CCCCCN1C(=O)CCC1=O)NCc1ccccc1,-1.3,1.1,2.1*,10,17
CCc1nnc(NC(=O)C2CCN(C(=O)NC3CCCCC3)CC2)s1,0.5,0.46,0.36,34*,.
COCCSc1ccccc1C(=O)Nc1cc(C)on1,0.76,0.072,0.28,5,75*
COc1ccc(C(=O)NC(=O)Nc2cc(C)ccn2)cc1,0.14,-6*,0.97,6,13
COc1ccc2c(=O)c(-c3nc(C)cs3)coc2c1,1.1,-5.9*,0.91,.,21
CCOC(=O)C1CCN(Cc2ccc(C(=O)OC)cc2)CC1,41*,-0.64,-5.6*,-6,-26
C=CCn1c(=N)c(C(=O)NCCCOC)cc2c(=O)n3ccccc3nc21,-1.4,-0.51,-0.96,23,.
CCOC(=O)C1CCN(c2ncnc3c2cnn3-c2ccc(OC)cc2)CC1,0.42,.,-0.56,.,.
CSc1nc2ccc(S(=O)(=O)N3CCCCC3)cc2s1,.,.,.,.,36
CCCC(=O)c1ccc(N2CCCCCC2)c(F)c1,0.11,0.2,0.074,5,0
Cn1c(=O)[nH]c(=O)c2c1nc(CN1CCN(Cc3ccccc3)CC1)n2CC(N)=O,-0.23,0.46,-0.99,16,.
CCOc1ccccc1CN(CCc1ccc2c(c1)OCO2)Cc1ccccn1,0.04,-0.58,-1.6,8,56
CCCCN(C)CCn1c(=S)[nH]c2ccc(N3CCOCC3)cc2c1=O,0.48,-1.8,-0.78,15,.
CCn1cc(C(=O)NC2CCCCCC2)c2cc(OC)c(OC)cc2c1=O,0.82,0.33,0.41,-2,.
CCc1nnc(NC(=O)c2cc3c(s2)CCCCC3)s1,-0.27,-2.4*,0.64,-3,-17
CCc1nc(SCC(=O)N2CCCc3ccccc32)c2c(=O)n(C)c(=O)n(C)c2n1,3.5*,-0.43,-1.8,27,.
O=C(c1ccc(-n2cnnn2)cc1)N1CCCCC1,.,.,.,.,-55
COC(=O)c1ccccc1COn1c(=O)c(C)[n+]([O-])c2ccccc21,-0.43,0.022,-0.16,10,.
Cc1ccc(C)c(N(CC(=O)N(C)C)S(C)(=O)=O)c1,1.5,-0.45,1.3*,-7,44
Cc1cc2nc(-c3ccc(SCC(=O)N4CCOCC4)nc3)[nH]c2cc1C,12*,-2.6,-0.58,11,-4
CC1CCN(c2nc3ccccc3nc2C(C#N)S(=O)(=O)c2ccccc2)CC1 (centres undefined),3.8*,.,0.52,0,.
CC1(C)NC(=O)N(CC(O)COc2ccccc2C(=O)N2CCCCC2)C1=O (centres undefined),-0.18,0.12,0.5,-9,4
O=C1NCCCC1C(=O)N1CCN(C(=O)C2CCCNC2=O)CC1 (centres undefined),-0.39,-0.5,0.13,24,.
Cc1cc(NC(=O)COC(=O)[C@H](Cc2c[nH]c3ccccc23)NC(=O)c2ccc(F)cc2)no1,.,.,.,.,3
SMILES,M1 ag,D1 allo mod,M1 antag,AP ELISA ortho,mHtt clearance
CSCC[C@H](NC(=O)OC(C)(C)C)c1nnc(SCC(N)=O)o1,0.53,-2.2*,-0.63,0,.
Cc1ccc(Cl)cc1N1CCN(C(=O)c2ccc(NS(=O)(=O)c3c(C)noc3C)cc2)CC1,0.67,-0.58,-0.53,6,-27
Cc1nc2ccccc2c(=O)n1NC(=O)COc1ccccc1,.,-2.9*,.,.,.
CC1CC(C)CN(C(=O)CSCC(=O)Nc2nc(-c3cccs3)cs2)C1 (centres undefined),-0.59,.,-0.096,-3,.
CCN1CCn2c3c(c4cc(Cl)ccc42)CCCC31 (centres undefined),0.034,-0.34,1.8*,3,19
COc1cc(C2NC(=O)NC(C)=C2C(=O)OC2CCCCC2)cc(Br)c1O (centres undefined),-0.96,-4*,0.42,16,2
COc1ccc(-n2nc(C(=O)N3CCC(C#N)CC3)c3c4ccccc4n(C)c3c2=O)cc1,-0.58,1.3,-0.3,8,.
CCOC(=O)Cc1csc(NC(=O)CSc2ncnc3c2cnn3-c2ccc(OC)cc2)n1,0.028,-4.2*,0.075,-6,8

# Screens as filed in PubChem.
